Test results taken from ChEMBL document CHEMBL2375318, “Design, synthesis and antimicrobial activity of novel benzothiazole analogs” (Eur J Med Chem, 2013).
≈ marks a conversion by molar mass, not a printed value.

Key:
[1] = test system: Enterococcus faecalis; assay: Antimicrobial activity against Enterococcus faecalis clinical isolate after 18 to 24 hrs by micro-dilution method; format: functional
[2] = test system: Pichia kudriavzevii; assay: Antifungal activity against Candida krusei ATCC 6258 after 18 to 24 hrs by micro-dilution method; format: functional
Procedure, shortened: (§1)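 Broth micro-dilution MIC, fungi. Fresh broth cultures were made in normal saline. Compounds were serially diluted in microtiter plates across 8 concentrations, 100 down to 0.78. Standardized inoculum was 1–2 × 10^7 cfu/ml. Medium was Sabouraud dextrose pH 7.3 ± 0.2. Plates were incubated aerobically at 37 °C for 18–24 h. MIC is the lowest concentration with no visible growth or turbidity versus control. Fluconazole was the reference.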

[3] = test system: Aspergillus niger; assay: Antimicrobial activity against Aspergillus niger clinical isolate after 18 to 24 hrs by micro-dilution method; format: functional; procedure, shortened: as §1
[4] = test system: Escherichia coli; assay: Antimicrobial activity against Escherichia coli ATCC 35218 after 18 to 24 hrs by micro-dilution method; format: functional
[5] = test system: Pseudomonas aeruginosa; assay: Antimicrobial activity against Pseudomonas aeruginosa ATCC 27893 after 18 to 24 hrs by micro-dilution method; format: functional
[6] = test system: Aspergillus fumigatus; assay: Antimicrobial activity against Aspergillus fumigatus clinical isolate after 18 to 24 hrs by micro-dilution method; format: functional; procedure, shortened: as §1
[7] = test system: Cryptococcus neoformans; assay: Antifungal activity against Cryptococcus neoformans clinical isolate after 18 to 24 hrs by micro-dilution method; format: functional; procedure, shortened: as §1
[8] = test system: Candida albicans; assay: Antifungal activity against Candida albicans clinical isolate after 18 to 24 hrs by micro-dilution method; format: functional; procedure, shortened: as §1
[9] = test system: Candida albicans; assay: Antifungal activity against Candida albicans ATCC 90028 after 18 to 24 hrs by micro-dilution metho; format: functional; procedure, shortened: as §1
[10] = test system: Klebsiella pneumoniae; assay: Antimicrobial activity against Klebsiella pneumoniae clinical isolate after 18 to 24 hrs by micro-dilution method; format: functional
[11] = Cytotoxicity against human RBC assessed as hemolytic activity at 100 uM after 1 hr by spectophotometry; format: cell-based, Erythrocyte; conditions: red blood cells (RBC), read-out: Activity
Procedure, shortened: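 Hemolysis, fresh human blood. RBCs were washed three times in PBS (spun 3000 rpm, 7 min, room temperature) and adjusted to 5×10^8 cells/ml. Cell suspension was added to buffer holding 100 μM compound in 1% v/v DMSO/PBS. Controls were 1% DMSO/PBS and sterile water. Samples were shaken at 37 °C for 1 h, spun at 1300 rpm for 5 min, and supernatant absorbance read at 540 nm.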

[12] = test system: Staphylococcus aureus; assay: Antimicrobial activity against Staphylococcus aureus ATCC 25323 after 18 to 24 hrs by micro-dilution method; format: functional
[13] = test system: Shigella boydii; assay: Antimicrobial activity against Shigella boydii clinical isolate after 18 to 24 hrs by micro-dilution method; format: functional
[14] = test system: Salmonella typhi; assay: Antimicrobial activity against Salmonella typhi MTCC 3216 after 18 to 24 hrs by micro-dilution method; format: functional, Salmonella enterica subsp. enterica serovar Typhi; conditions: Salmonella enterica
Procedure, shortened: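 Broth microdilution with twofold serial dilutions from 100 down to 0.78, eight concentrations. Fresh cultures were made up in normal saline, and 0.1 ml of standardized inoculum (1–2 × 10^7 cfu/ml) was added per well. Plates were incubated aerobically at 37 °C for 18–24 h on Mueller-Hinton agar/Luria broth. MIC was the lowest concentration with no visible turbidity compared with the control.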

[15] = test system: Candida tropicalis; assay: Antifungal activity against Candida tropicalis ATCC 750 after 18 to 24 hrs by micro-dilution method; format: functional; procedure, shortened: as §1

SMILES	MIC [1]	MIC [2]	MIC [3]	MIC [4]	MIC [5]	MIC [6]	MIC [7]	MIC [8]	MIC [9]	MIC [10]	hemolysis at 1 h, 100 µM [11]	MIC [12]	MIC [13]	MIC [14]	MIC [15]
Brc1ccc(-n2cc(CN(Cc3cn(-c4ccc(Br)cc4)nn3)c3nc4ccccc4s3)nn2)cc1	> 100 µg/mL	6.25 µg/mL (≈ 10 µM)	3.12 µg/mL (≈ 5.01 µM)	> 100 µg/mL	> 100 µg/mL	3.12 µg/mL (≈ 5.01 µM)	1.56 µg/mL (≈ 2.51 µM)	12.5 µg/mL (≈ 20.1 µM)	6.25 µg/mL (≈ 10 µM)	> 100 µg/mL	12.4%	> 100 µg/mL	> 100 µg/mL	> 100 µg/mL	6.25 µg/mL (≈ 10 µM)
Cc1cc(C)cc(-n2cc(CN(Cc3cn(-c4cc(C)cc(C)c4)nn3)c3nc4ccccc4s3)nn2)c1	> 100 µg/mL	> 100 µg/mL	12.5 µg/mL (≈ 24 µM)	100 µg/mL (≈ 192 µM)	> 100 µg/mL	12.5 µg/mL (≈ 24 µM)	3.12 µg/mL (≈ 5.99 µM)	12.5 µg/mL (≈ 24 µM)	3.12 µg/mL (≈ 5.99 µM)	> 100 µg/mL	7.42%	100 µg/mL (≈ 192 µM)	100 µg/mL (≈ 192 µM)	100 µg/mL (≈ 192 µM)	12.5 µg/mL (≈ 24 µM)
Clc1ccc(-n2cc(CN(Cc3cn(-c4ccc(Cl)cc4Cl)nn3)c3nc4ccccc4s3)nn2)c(Cl)c1	50 µg/mL (≈ 83 µM)	6.25 µg/mL (≈ 10.4 µM)	1.56 µg/mL (≈ 2.59 µM)	50 µg/mL (≈ 83 µM)	> 100 µg/mL	1.56 µg/mL (≈ 2.59 µM)	3.12 µg/mL (≈ 5.18 µM)	12.5 µg/mL (≈ 20.8 µM)	6.25 µg/mL (≈ 10.4 µM)	> 100 µg/mL	4.54%	50 µg/mL (≈ 83 µM)	> 100 µg/mL	> 100 µg/mL	12.5 µg/mL (≈ 20.8 µM)
Clc1ccc(-n2cc(CN(Cc3cn(-c4ccc(Cl)cc4)nn3)c3nc4ccccc4s3)nn2)cc1	3.12 µg/mL (≈ 5.85 µM)	6.25 µg/mL (≈ 11.7 µM)	6.25 µg/mL (≈ 11.7 µM)	12.5 µg/mL (≈ 23.4 µM)	6.25 µg/mL (≈ 11.7 µM)	6.25 µg/mL (≈ 11.7 µM)	3.12 µg/mL (≈ 5.85 µM)	25 µg/mL (≈ 46.9 µM)	6.25 µg/mL (≈ 11.7 µM)	50 µg/mL (≈ 93.7 µM)	4.35%	6.25 µg/mL (≈ 11.7 µM)	> 100 µg/mL	6.25 µg/mL (≈ 11.7 µM)	12.5 µg/mL (≈ 23.4 µM)
COc1cccc(-n2cc(CN(Cc3cn(-c4cccc(OC)c4)nn3)c3nc4ccccc4s3)nn2)c1	> 100 µg/mL	6.25 µg/mL (≈ 11.9 µM)	3.12 µg/mL (≈ 5.95 µM)	50 µg/mL (≈ 95.3 µM)	> 100 µg/mL	3.12 µg/mL (≈ 5.95 µM)	1.56 µg/mL (≈ 2.97 µM)	25 µg/mL (≈ 47.7 µM)	6.25 µg/mL (≈ 11.9 µM)	> 100 µg/mL	7.54%	100 µg/mL (≈ 191 µM)	> 100 µg/mL	> 100 µg/mL	12.5 µg/mL (≈ 23.8 µM)
Fc1ccc(-n2cc(CN(Cc3cn(-c4ccc(F)cc4Cl)nn3)c3nc4ccccc4s3)nn2)c(Cl)c1	6.25 µg/mL (≈ 11 µM)	6.25 µg/mL (≈ 11 µM)	25 µg/mL (≈ 43.9 µM)	3.12 µg/mL (≈ 5.48 µM)	6.25 µg/mL (≈ 11 µM)	6.25 µg/mL (≈ 11 µM)	1.56 µg/mL (≈ 2.74 µM)	6.25 µg/mL (≈ 11 µM)	50 µg/mL (≈ 87.8 µM)	100 µg/mL (≈ 176 µM)	12.3%	50 µg/mL (≈ 87.8 µM)	100 µg/mL (≈ 176 µM)	6.25 µg/mL (≈ 11 µM)	6.25 µg/mL (≈ 11 µM)
